In brackets after ≈: the same amount, converted by molar mass.
Key:
Klebsiella pneumoniae [1] = assay: Antibacterial activity against multidrug resistant Klebsiella pneumoniae ATCC43816 assessed as inhibition of bacterial growth incubated for 24 hrs in MHI medium by twofold serial dilution method; format: functional
Escherichia coli [2] = assay: Antibacterial activity against efflux pump lacking Escherichia coli assessed as inhibition of bacterial growth; format: functional, organism-based
Pseudomonas aeruginosa [3] = assay: Antibacterial activity against multidrug resistant Pseudomonas aeruginosa BAA 2108 assessed as inhibition of bacterial growth incubated for 24 hrs in MHI medium by twofold serial dilution method; format: functional
Acinetobacter baumannii [4] = assay: Antibacterial activity against recombinant OM pore producing Acinetobacter baumannii assessed as inhibition of bacterial growth; format: functional, organism-based
Acinetobacter baumannii [5] = assay: Antibacterial activity against efflux pump lacking/recombinant OM pore producing Acinetobacter baumannii assessed as inhibition of bacterial growth; format: functional, organism-based
Acinetobacter baumannii [6] = assay: Antibacterial activity against multidrug resistant Acinetobacter baumannii AYE assessed as inhibition of bacterial growth incubated for 24 hrs in MHI medium by twofold serial dilution method; format: functional
Pseudomonas aeruginosa [7] = assay: Selectivity ratio of IC50 for efflux pump lacking Pseudomonas aeruginosa to IC50 for efflux pump lacking/OM pore producing Pseudomonas aeruginosa; format: functional
Outline: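 OM impact ratio (E/PE) is the M9-MOPS growth IC50 in the efflux-lacking strain divided by that in the efflux-lacking/pore-producing strain.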

Acinetobacter baumannii [8] = assay: Antibacterial activity against wild type Acinetobacter baumannii assessed as inhibition of bacterial growth; format: functional, organism-based
Klebsiella aerogenes = assay: Antibacterial activity against multidrug resistant Klebsiella aerogenes ATCC13048 assessed as inhibition of bacterial growth incubated for 24 hrs in M9-MOPS medium by twofold serial dilution method; format: functional
Acinetobacter baumannii [9] = assay: Antibacterial activity against multidrug resistant Acinetobacter baumannii Ab5075 assessed as inhibition of bacterial growth incubated for 24 hrs in M9-MOPS medium by twofold serial dilution method; format: functional
Staphylococcus aureus = assay: Antibacterial activity against Staphylococcus aureus ATCC 25923 incubated for 24 hrs by twofold serial dilution method; format: functional
Outline: (§1)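 MICs by twofold serial dilution in 96-well plates from 10 mM DMSO stocks. Cultures grown in the indicated media; for E. coli, A. baumannii and P. aeruginosa, inducers were 0.1% arabinose, 1% arabinose and 0.1 mM IPTG respectively.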

Acinetobacter baumannii [10] = assay: Antibacterial activity against efflux pump lacking/recombinant OM pore producing Acinetobacter baumannii incubated for 24 hrs by twofold serial dilution method; format: functional; outline: as §1
Pseudomonas aeruginosa [11] = assay: Antibacterial activity against efflux pump lacking/recombinant OM pore producing Pseudomonas aeruginosa incubated for 24 hrs by twofold serial dilution method; format: functional; outline: as §1
Pseudomonas aeruginosa [12] = assay: Antibacterial activity against efflux pump lacking Pseudomonas aeruginosa assessed as inhibition of bacterial growth; format: functional, organism-based
Pseudomonas aeruginosa [13] = assay: Antibacterial activity against recombinant OM pore producing Pseudomonas aeruginosa assessed as inhibition of bacterial growth; format: functional, organism-based
Pseudomonas aeruginosa [14] = assay: Antibacterial activity against multidrug resistant Pseudomonas aeruginosa BAA 2109 assessed as inhibition of bacterial growth incubated for 24 hrs in MHI medium by twofold serial dilution method; format: functional
Pseudomonas aeruginosa [15] = assay: Selectivity ratio of IC50 for OM pore producing Pseudomonas aeruginosa to IC50 for efflux pump lacking/OM pore producing Pseudomonas aeruginosa; format: functional
Outline: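 Efflux impact ratio (P/PE) is the M9-MOPS growth IC50 in the pore-producing strain divided by that in the efflux-lacking/pore-producing strain.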

Pseudomonas aeruginosa [16] = assay: Antibacterial activity against multidrug resistant Pseudomonas aeruginosa BAA 2109 assessed as inhibition of bacterial growth incubated for 24 hrs in […] medium by twofold serial dilution method; format: functional
Escherichia coli [17] = assay: Antibacterial activity against wild type Escherichia coli assessed as inhibition of bacterial growth; format: functional, organism-based
Pseudomonas aeruginosa [18] = assay: Antibacterial activity against efflux pump lacking/recombinant OM pore producing Pseudomonas aeruginosa assessed as inhibition of bacterial growth; format: functional, organism-based
Klebsiella pneumoniae [19] = assay: Antibacterial activity against multidrug resistant Klebsiella pneumoniae ATCC13883 assessed as inhibition of bacterial growth incubated for 24 hrs in M9-MOPS medium by twofold serial dilution method; format: functional
Escherichia coli [20] = assay: Antibacterial activity against Escherichia coli SQ110 incubated for 24 hrs by twofold serial dilution method; format: functional; outline: as §1
Escherichia coli [21] = assay: Antibacterial activity against Escherichia coli SQ110 DTC C2610A incubated for 24 hrs by twofold serial dilution method; format: functional
Outline: (§2)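 E. coli SQDTC (TolC-deficient, single rRNA operon) carrying LZD-resistant 23S rRNA substitutions. Compounds come from 10 mM DMSO stocks and are twofold serially diluted in 96-well plates.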

Acinetobacter baumannii [22] = assay: Antibacterial activity against multidrug resistant Acinetobacter baumannii AYE assessed as inhibition of bacterial growth incubated for 24 hrs in M9-MOPS medium by twofold serial dilution method; format: functional
Pseudomonas aeruginosa [23] = assay: Antibacterial activity against wild type Pseudomonas aeruginosa assessed as inhibition of bacterial growth; format: functional, organism-based
Escherichia coli [24] = assay: Antibacterial activity against Escherichia coli SQ110 DTC G2032A incubated for 24 hrs by twofold serial dilution method; format: functional; outline: as §2
Klebsiella pneumoniae [25] = assay: Antibacterial activity against multidrug resistant Klebsiella pneumoniae ATCC43816 assessed as inhibition of bacterial growth incubated for 24 hrs in MHI medium by twofold serial dilution method; details: ATCC43816, 24 h
Escherichia coli [26] = assay: Antibacterial activity against recombinant OM pore producing Escherichia coli assessed as inhibition of bacterial growth; format: functional, organism-based
Escherichia coli [27] = assay: Antibacterial activity against Escherichia coli SQ110 DTC incubated for 24 hrs by twofold serial dilution method; format: functional; outline: as §1
Acinetobacter baumannii [28] = assay: Antibacterial activity against efflux pump lacking Acinetobacter baumannii assessed as inhibition of bacterial growth; format: functional, organism-based
Klebsiella pneumoniae [29] = assay: Antibacterial activity against multidrug resistant Klebsiella pneumoniae ATCC43816 assessed as inhibition of bacterial growth incubated for 24 hrs in M9-MOPS medium by twofold serial dilution method; format: functional
Pseudomonas aeruginosa [30] = assay: Antibacterial activity against multidrug resistant Pseudomonas aeruginosa BAA 2108 assessed as inhibition of bacterial growth incubated for 24 hrs in M9-MOPS medium by twofold serial dilution method; format: functional
Escherichia coli [31] = assay: Antibacterial activity against efflux pump lacking/recombinant OM pore producing Escherichia coli assessed as inhibition of bacterial growth; format: functional, organism-based
Escherichia coli [32] = assay: Antibacterial activity against efflux pump lacking/recombinant OM pore producing Escherichia coli incubated for 24 hrs by twofold serial dilution method; format: functional
Outline: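 E. coli efflux-knockout/hyperporinated strain grown in M9 medium with 50 mM MOPS (pH 7.2) and 0.2% xylose. OM pore induced with 0.1% arabinose. Compounds come from 10 mM DMSO stocks and are twofold serially diluted in 96-well plates.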

Klebsiella pneumoniae [33] = assay: Antibacterial activity against multidrug resistant Klebsiella pneumoniae ATCC13883 assessed as inhibition of bacterial growth incubated for 24 hrs in MHI medium by twofold serial dilution method; format: functional
Acinetobacter baumannii [34] = assay: Antibacterial activity against multidrug resistant Acinetobacter baumannii Ab5075 assessed as inhibition of bacterial growth incubated for 24 hrs in MHI medium by twofold serial dilution method; format: functional

CC(=O)NC[C@H]1CN(c2ccc(N3CCOCC3)c(F)c2)C(=O)O1 [LINEZOLID]
MIC (Klebsiella pneumoniae [1]): > 200 µM | IC50 (Escherichia coli [2]): 8.7 µM | MIC (Pseudomonas aeruginosa [3]): > 200 µM | IC50 (Acinetobacter baumannii [4]): 9.2 µM | IC50 (Acinetobacter baumannii [5]): 4 µM | MIC (Acinetobacter baumannii [6]): > 200 µM | Ratio IC50 (Pseudomonas aeruginosa [7]): 15 | IC50 (Acinetobacter baumannii [8]): 33.4 µM | MIC (Klebsiella aerogenes): > 200 µM | MIC (Acinetobacter baumannii [9]): ≥ 200 µM | MIC (Staphylococcus aureus): 6.25 µM (≈ 2.11 µg/mL) | MIC (Acinetobacter baumannii [10]): 25 µM | MIC (Pseudomonas aeruginosa [11]): 12.5 µM | IC50 (Pseudomonas aeruginosa [12]): 24.7 µM | IC50 (Pseudomonas aeruginosa [13]): 19.8 µM | MIC (Pseudomonas aeruginosa [14]): > 200 µM | Ratio IC50 (Pseudomonas aeruginosa [15]): 12 | MIC (Pseudomonas aeruginosa [16]): > 200 µM | IC50 (Escherichia coli [17]): > 100 µM | IC50 (Pseudomonas aeruginosa [18]): 1.7 µM | MIC (Klebsiella pneumoniae [19]): ≥ 200 µM | MIC (Escherichia coli [20]): > 100 µM | MIC (Escherichia coli [21]): 50 µM (≈ 16.9 µg/mL) | MIC (Acinetobacter baumannii [22]): 200 µM (≈ 67.5 µg/mL) | IC50 (Pseudomonas aeruginosa [23]): > 100 µM | MIC (Escherichia coli [24]): > 100 µM | MIC (Klebsiella pneumoniae [25]): > 200 µM | IC50 (Escherichia coli [26]): 18 µM | MIC (Escherichia coli [27]): 25 µM (≈ 8.43 µg/mL) | IC50 (Acinetobacter baumannii [28]): 4.9 µM | MIC (Klebsiella pneumoniae [29]): > 200 µM | MIC (Pseudomonas aeruginosa [30]): > 200 µM | IC50 (Escherichia coli [31]): 9.3 µM | MIC (Escherichia coli [32]): 25 µM | MIC (Klebsiella pneumoniae [33]): > 200 µM | MIC (Acinetobacter baumannii [34]): > 200 µM

Reference: ChEMBL document CHEMBL5104202, “Structure-Uptake Relationship Studies of Oxazolidinones in Gram-Negative ESKAPE Pathogens” (J Med Chem, 2022)
